For 50 compounds, inhibition and IC50 results are on record in ChEMBL document CHEMBL4706504, “Hit-to-lead optimization of a latency-associated nuclear antigen inhibitor against Kaposi's sarcoma-associated herpesvirus infections” (Eur J Med Chem, 2020).

Assay [1] has as its system Human gammaherpesvirus 8. The assay can be described thus: Inhibition of Kaposi's sarcoma herpesvirus C-terminal His-tagged oligomerization deficient LANA DBD (1008 to 1146 residues) K1055E/K1138S/K1140D/K1141D/R1039Q/R1040Q/A1121E/K1109A/D1110A mutant expressed in Escherichia coli BL21(DE3) assessed as inhibition of LANA interaction with 5'-Dy682-labeled viral DNA LBS1 probe at 500 uM preincubated with LANA-DBD for 60 mins followed by addition of DNA probe and measured after 30 mins by Electrophoretic mobility shift assay. The settings on record: time 90.0 min. A general note: Mobility shift assays separate free from complexed probe on a gel.

Assay [2] can be described thus: Inhibition of Kaposi's sarcoma herpesvirus C-terminal His-tagged oligomerization deficient LANA DBD (1008 to 1146 residues) K1055E/K1138S/K1140D/K1141D/R1039Q/R1040Q/A1121E/K1109A/D1110A mutant expressed in Escherichia coli BL21(DE3) assessed as inhibition of LANA interaction with fluorescently-labelled viral DNA LBS2 probe preincubated with LANA-DBD for 60 mins followed by addition of DNA probe and measured after 90 mins by flourescence polarization assay. Set-up: species or system Human gammaherpesvirus 8. In a few lines: (§1)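 FP competition of DNA binding, using the oligomerization-deficient LANA DBD mutant (aa 1008-1146, nine point mutations). Probes were LBS1, LBS2 or LBS3. Values are IC50 from the average of duplicates ± standard deviation.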

Assay [3] has as its system Human gammaherpesvirus 8. The assay can be described thus: Inhibition of Kaposi's sarcoma herpesvirus C-terminal His-tagged oligomerization deficient LANA DBD (1008 to 1146 residues) K1055E/K1138S/K1140D/K1141D/R1039Q/R1040Q/A1121E/K1109A/D1110A mutant expressed in Escherichia coli BL21(DE3) assessed as inhibition of LANA interaction with fluorescently-labelled viral DNA LBS2 probe at 500 uM preincubated with LANA-DBD for 60 mins followed by addition of DNA probe and measured after 90 mins by flourescence polarization assay. The settings on record: time 150.0 min.

Assay [4] has as its system Human gammaherpesvirus 8. Kind of assay: Inhibition of Kaposi's sarcoma herpesvirus wild type LANA CTD (934 to 1162 residues) expressed in Escherichia coli BL21 (DE3) assessed as inhibition of LANA interaction with 5'-Dy682-labeled viral DNA LBS1 probe at 250 uM preincubated with LANA CTD for 60 mins followed by addition of DNA probe and measured after 30 mins by Electrophoretic mobility shift assay. The settings on record: time 90.0 min.

In assay [5] the test system is Human gammaherpesvirus 8. The assay can be described thus: Inhibition of Kaposi's sarcoma herpesvirus C-terminal His-tagged oligomerization deficient LANA DBD (1008 to 1146 residues) K1055E/K1138S/K1140D/K1141D/R1039Q/R1040Q/A1121E/K1109A/D1110A mutant expressed in Escherichia coli BL21(DE3) assessed as inhibition of LANA interaction with 5'-Dy682-labeled …. The following applies: dose 250.0 µM, time 90.0 min.

Assay [6] in a line: Inhibition of Kaposi's sarcoma herpesvirus C-terminal His-tagged oligomerization deficient LANA DBD (1008 to 1146 residues) K1055E/K1138S/K1140D/K1141D/R1039Q/R1040Q/A1121E/K1109A/D1110A mutant expressed in Escherichia coli BL21(DE3) assessed as inhibition of LANA interaction with fluorescently-labelled viral DNA LBS3 probe preincubated with LANA-DBD for 60 mins followed by addition of DNA probe and measured after 90 mins by flourescence polarization assay. More on the design: species or system Human gammaherpesvirus 8. In a few lines: as §1

Assay [7] is described as follows: Inhibition of Kaposi's sarcoma herpesvirus C-terminal His-tagged oligomerization deficient LANA DBD (1008 to 1146 residues) K1055E/K1138S/K1140D/K1141D/R1039Q/R1040Q/A1121E/K1109A/D1110A mutant expressed in Escherichia coli BL21(DE3) assessed as inhibition of LANA interaction with fluorescently-labelled viral DNA LBS1 probe preincubated with LANA-DBD for 60 mins followed by addition of DNA probe and measured after 90 mins by flourescence polarization assay. Set-up: species or system Human gammaherpesvirus 8. In a few lines: as §1

Assay [8] can be described thus: Inhibition of Kaposi's sarcoma herpesvirus C-terminal His-tagged oligomerization deficient LANA DBD (1008 to 1146 residues) K1055E/K1138S/K1140D/K1141D/R1039Q/R1040Q/A1121E/K1109A/D1110A mutant expressed in Escherichia coli BL21(DE3) assessed as inhibition of LANA interaction with 5'-Dy682-labeled viral DNA LBS1 probe preincubated with LANA-DBD for 60 mins followed by addition of DNA probe and measured after 30 mins by Electrophoretic mobility shift assay. Set-up: species or system Human gammaherpesvirus 8.

Active and inactive are the calls of the source. The rule behind the calls is not given here.

In the case of `Cc1ccncc1-n1cc(-c2ccc(C(=O)O)cc2)nn1`, the inhibition in assay [1] amounted to 39%. For the same compound, the 50% inhibitory concentration (IC50) in assay [2] came to 86 µM.

`CNc1ccc(-n2cc(-c3ccc(C(=O)O)cc3)nn2)cn1`: the inhibition result in assay [3] is “inactive”.

For `CC(C)Nc1ccc(-n2cc(-c3ccc(C(=O)O)cc3)nn2)cn1`, the IC50 in assay [2] was > 250 µM.

For `O=C(O)c1ccc(-c2cn(Cc3cccnc3)nn2)cc1`, the half-inhibitory concentration (IC50) in assay [2] was > 250 µM.

For `O=C(O)c1cccc(-c2cn(-c3cccnc3)nn2)c1`, the IC50 in assay [2] was > 250 µM.

For `Cc1cc(Cl)ncc1-n1cc(-c2ccc(C(=O)O)cc2)nn1`, the half-maximal inhibitory concentration (IC50) in assay [2] was > 250 µM.

`O=C(O)c1ccc(-c2cn(-c3cncc(-c4ccc(CO)cc4)c3)nn2)cc1`: the concentration for half-maximal inhibition (IC50) in assay [2] is > 250 µM.

Regarding `Cc1ccc(-c2cncc(-n3cc(-c4ccc(C(=O)O)cc4)nn3)c2)cc1C`, the inhibition result in assay [3] was “inactive”.

Turning to `NC(=O)c1ccc(-c2cn(-c3cccnc3)nn2)cc1`, in assay [3], the inhibition entry is “inactive”.

As to `O=C(O)c1ccc(-c2cn(-c3cncc(-c4cccc(O)c4)c3)nn2)cc1`, the inhibition in assay [1] is 20%. Also, the IC50 in assay [2] came to 153 µM.

Turning to `Cc1cncc(-n2cc(-c3ccc(C(=O)O)cc3)nn2)c1`, in assay [1], the inhibition worked out at 78%. In assay [2], the concentration for half-maximal inhibition (IC50) amounted to 45 µM.

Regarding `O=C(O)c1ccc(-c2cn(-c3cncc(-c4ccccc4)c3Cl)nn2)cc1`, the inhibition entry in assay [4] and in assay [5] was “inactive” in each case. Moreover, in assay [1], the inhibition was found to be 100%. Also, the IC50 in assay [2] came out at 38 µM; in assay [6], 45 µM; in assay [7], 55 µM.

Consider `O=C(O)c1ccc(-c2cn(-c3ccc(Oc4ccccc4)nc3)nn2)cc1`, for which the inhibition result in assay [3] is “inactive”.

For `O=C(O)c1ccc(-c2cn(-c3cncc4ccc(Cl)cc34)nn2)cc1`, in assay [4], the inhibition result is “inactive”. For the same compound, the IC50 was 93 µM in assay [8], 17 µM in assay [2], 15 µM in assay [6] and 14 µM in assay [7]. Further, the inhibition in assay [1] is 100%.

As for `COc1cc(F)cc(-c2cncc(-n3cc(-c4ccc(C(=O)O)cc4)nn3)c2)c1`, the inhibition entry in assay [3] is “inactive”.

As for `COC(=O)c1ccc(-c2cn(-c3cccnc3)nn2)cc1`, the inhibition result in assay [3] is “inactive”.

On to `N#Cc1ccc(-n2cc(-c3ccc(C(=O)O)cc3)nn2)cn1`, for which the inhibition result in assay [1] was “inactive”. Also, the half-inhibitory concentration (IC50) in assay [2] was 52 µM.

Consider `OCc1ccc(-c2cn(-c3cccnc3)nn2)cc1`, for which the inhibition result in assay [3] was “inactive”.

In the case of `O=C(O)c1ccc(-c2cn(-c3cncc4ccccc34)nn2)cc1`, in assay [1], the inhibition is 96%. In assay [2], the IC50 turned out to be 33 µM.

As to `O=C(O)c1ccc(-c2cn(-c3cncc(-c4ccc(F)c(F)c4)c3)nn2)cc1`, the IC50 in assay [2] was > 250 µM.

With `CC(=O)Nc1ccc(-c2cn(-c3cccnc3)nn2)cc1`, the inhibition entry in assay [3] is “inactive”.

With `COc1cccc(-c2cncc(-n3cc(-c4ccc(C(=O)O)cc4)nn3)c2)c1`, in assay [1], the inhibition entry is “inactive”. For the same compound, the half-maximal inhibitory concentration (IC50) in assay [2] is 110 µM.

In the case of `Cc1cc(-c2ccccc2)ncc1-n1cc(-c2ccc(C(=O)O)cc2)nn1`, the inhibition in assay [1] worked out at 36%. In addition, the 50% inhibitory concentration (IC50) in assay [2] was 36 µM.

`O=C(O)c1ccc(-c2cn(-c3cncc(F)c3)nn2)cc1`: the inhibition result in assay [3] is “inactive”.

On to `COc1ccc(-c2cncc(-n3cc(-c4ccc(C(=O)O)cc4)nn3)c2)cc1`, for which, in assay [3], the inhibition result is “inactive”.

Turning to `O=C(O)c1ccc(-c2cn(-c3ccc(Oc4ccccc4)cc3)nn2)cc1`, in assay [3], the inhibition result was “inactive”.

Consider `Cc1cc(Oc2ccccc2)ncc1-n1cc(-c2ccc(C(=O)O)cc2)nn1`, for which the inhibition result in assay [1] is “inactive”. Also, the IC50 in assay [2] was 198 µM.

Regarding `COc1ccc(-n2cc(-c3ccc(C(=O)O)cc3)nn2)cn1`, in assay [1], the inhibition was found to be 11%. Also, the IC50 in assay [2] came to 218 µM.

For the compound `Nc1ccc(-c2cn(-c3cccnc3)nn2)cc1`, in assay [2], the IC50 was > 250 µM.

Regarding `O=C(O)c1ccc(-c2cn(-c3ccc(Oc4cccnc4)cc3)nn2)cc1`, the inhibition result in assay [4] is “inactive”. Also, the IC50 in assay [8] came to 64 µM; in assay [2], 19 µM; in assay [6] it was 25 µM; in assay [7], 15 µM. Moreover, the inhibition in assay [1] was determined as 100%.

As to `Cc1cc(-c2ccc(Cl)cc2)ncc1-n1cc(-c2ccc(C(=O)O)cc2)nn1`, the inhibition in assay [1] stood at 30%. Besides, in assay [2], the IC50 was found to be 58 µM.

Consider `O=C(O)c1ccc(-c2cn(-c3ccc(Nc4ccccc4)nc3)nn2)cc1`, for which, in assay [1], the inhibition turned out to be 29%. For the same compound, the IC50 in assay [2] was 110 µM.

For the compound `Cc1cc(Oc2cccc(F)c2)ncc1-n1cc(-c2ccc(C(=O)O)cc2)nn1`, the inhibition entry in assay [1] was “inactive”. Further, the IC50 in assay [2] turned out to be 122 µM.

For the compound `CCOC(=O)c1ccc(-c2cn(-c3cccnc3)nn2)cc1`, the inhibition entry in assay [3] was “inactive”.

As for `Cc1cc(-c2ccccc2O)ncc1-n1cc(-c2ccc(C(=O)O)cc2)nn1`, in assay [4], the inhibition entry was “inactive”. Further, the IC50 in assay [8] came out at 156 µM; in assay [2] it was 21 µM; in assay [6], 34 µM; in assay [7], 30 µM. Moreover, in assay [1], the inhibition is 100%.

Turning to `O=C(O)c1ccc(-c2cn(-c3cncc(-c4ccccc4)c3)nn2)cc1`, the IC50 in assay [2] is > 250 µM.

In the case of `O=C(O)c1ccc(-c2cn(-c3cncc(-c4ccoc4)c3)nn2)cc1`, the inhibition in assay [1] turned out to be 34%. In assay [2], the IC50 is 19 µM.

As for `O=C(O)c1ccc(-c2cn(-c3ccc(O)nc3)nn2)cc1`, the inhibition in assay [1] was 75%. Moreover, in assay [2], the IC50 came out at 214 µM.

As for `COc1ccccc1-c1cncc(-n2cc(-c3ccc(C(=O)O)cc3)nn2)c1`, the inhibition result in assay [3] was “inactive”.

As to `Cc1cc(Oc2ccccc2F)ncc1-n1cc(-c2ccc(C(=O)O)cc2)nn1`, the inhibition result in assay [1] was “inactive”. In assay [2], the IC50 worked out at 64 µM.

Consider `O=C(O)c1ccc(-c2cn(-c3cnccc3Cl)nn2)cc1`, for which the inhibition in assay [1] was determined as 94%. Besides, in assay [2], the 50% inhibitory concentration (IC50) amounted to 29 µM.

On to `O=C(O)c1ccc(-c2cn(-c3cnccc3-c3ccccc3)nn2)cc1`, for which the inhibition result in assay [4] and in assay [5] was “inactive” in each case. Moreover, the inhibition in assay [1] turned out to be 100%. The concentration for half-maximal inhibition (IC50) is 18 µM in assay [2], 42 µM in assay [6] and 52 µM in assay [7].

Consider `O=C(O)c1ccc(-c2cn(-c3cccnc3)nn2)cc1Cl`, for which the inhibition entry in assay [3] was “inactive”.

With `Cc1cc(Sc2ccccc2)ncc1-n1cc(-c2ccc(C(=O)O)cc2)nn1`, the inhibition entry in assay [1] is “inactive”. Also, the IC50 in assay [2] stood at 175 µM.

Take `Cc1cnccc1-n1cc(-c2ccc(C(=O)O)cc2)nn1`: the inhibition entry in assay [3] is “inactive”.

For the compound `O=C(O)c1ccc(-c2cn(-c3cncc(-c4cccc(CO)c4)c3)nn2)cc1`, the concentration for half-maximal inhibition (IC50) in assay [2] was > 250 µM.

Take `Cc1cc(Oc2ccc(F)cc2)ncc1-n1cc(-c2ccc(C(=O)O)cc2)nn1`: in assay [1], the inhibition entry was “inactive”. Besides, the IC50 in assay [2] was 134 µM.

Regarding `N#Cc1ccc(-c2cn(-c3cccnc3)nn2)cc1`, the half-maximal inhibitory concentration (IC50) in assay [2] is > 250 µM.

For the compound `O=C(O)c1ccc(-c2cn(-c3cnc4ccccc4c3)nn2)cc1`, in assay [1], the inhibition amounted to 61%. For the same compound, in assay [2], the half-maximal inhibitory concentration (IC50) was 70 µM.

Turning to `COC(=O)c1ccc2cncc(-n3cc(-c4ccc(C(=O)O)cc4)nn3)c2c1`, in assay [2], the IC50 is > 250 µM.

The inhibition is the drop in the measured response relative to a control, in per cent. For orientation: IC50 means the midpoint of a concentration-inhibition curve.
